CHRM5 antagonist = blocks acetylcholine activation of human M5 receptor. CHO-hM5 cells, Fluo-8 calcium fluorescence, ACh EC80. inhibition, % at 3 µM. hit rate 0.59% among 360,000. AID 624040;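 active means inhibition above a per-plate cutoff, the mean of that plate's test compounds plus 3 SD, cut at about 27% in these data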
CHRM4 antagonist = CHRM4 antagonism in calcium assay | AID 624125 | CHO-hM4 cells, ACh EC80, Fluo-8 calcium fluorescence | hit rate 0.73% among 360,000 | inhibition, % at 3 µM;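 active means inhibition above its plate's cutoff, the mean inhibition of sample wells plus 3 SD, cut at about 27% in these data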
Target sequence (P08173 whole entry, looked up): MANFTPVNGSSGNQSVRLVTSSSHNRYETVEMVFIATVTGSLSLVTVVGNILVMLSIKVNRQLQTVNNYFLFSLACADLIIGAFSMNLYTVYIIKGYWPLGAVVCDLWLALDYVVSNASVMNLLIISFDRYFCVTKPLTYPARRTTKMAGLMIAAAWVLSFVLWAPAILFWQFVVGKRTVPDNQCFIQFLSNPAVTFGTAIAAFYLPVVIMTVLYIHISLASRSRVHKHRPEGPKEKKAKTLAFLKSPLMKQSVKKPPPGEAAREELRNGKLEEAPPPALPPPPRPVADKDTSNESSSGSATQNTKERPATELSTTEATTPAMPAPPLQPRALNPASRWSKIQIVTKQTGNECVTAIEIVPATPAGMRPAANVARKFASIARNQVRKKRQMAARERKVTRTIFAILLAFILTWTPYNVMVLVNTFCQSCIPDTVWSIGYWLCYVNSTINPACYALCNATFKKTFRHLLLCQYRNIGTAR
M4 ag = agonists of human muscarinic M4 receptor (CHRM4); CHO-K1 hM4/Gqi5, Fluo-8 calcium fluorescence; vehicle 0%, full acetylcholine response 100%; activation, % at 3 µM; hit rate 0.14% among 360,000;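 active means activation above the run mean over all test wells plus 3 SD, cut at about 32% in these data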;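 further: peak over basal fluorescence ratio per well then scaled between controls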
M5 PAM = potentiates acetylcholine response at human M5 receptor; P08912; CHO-K1 hM5, Fluo-8 calcium, ACh EC20 PAM; 0% = ACh EC20, 100% = ACh EC100; hit rate 0.3% among 360,000; AID 624038; activation, % at 3 µM;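 active means activation above the run cutoff, the mean activation of all test compounds plus 3 SD, cut at about 18% in these data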
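Test system: CHO-K1 hM5 cells / Doses: single-point, 3 µM nominal / Times: Post-acetylcholine fluorescence recording 140 s / Technique: Fluo-8 calcium fluorescence / Measure: Max/basal fluorescence ratio as % of EC20–EC100 ACh window / Benchmarks: low control EC20 acetylcholine (0%), high control EC100 acetylcholine (100%) / Replicates: one well per compound, no replicates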
CHRM5 agonist = CHRM5 agonism in calcium assay; P08912; CHO-K1 hM5 cells, Fluo-8 calcium fluorescence; 0% DMSO wells, 100% maximal acetylcholine response; activation, % at 3 µM; hit rate 0.19% among 360,000;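 active means activation above the run's mean over test compounds plus 3 SD, cut at about 23% in these data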;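 further: signal is peak over basal fluorescence ratio across the kinetic read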
CHRM4 PAM = positive allosteric modulators of human muscarinic M4 receptor | CHO-K1 hM4/Gqi5, Fluo-8 calcium fluorescence, ACh EC20; 0% = ACh EC20, 100% = maximal ACh | activation, % at 3 µM | hit rate 0.4% among 360,000 | AID 624126;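 active means activation above its plate's cutoff, the mean activation of sample wells plus 3 SD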
Numbers stand for hits; 0 = inactive. This is a sample that favours compounds with a hit; in the whole collection about 1.8% have one here.

SMILES | CHRM5 antagonist | CHRM4 antagonist | M4 ag | M5 PAM | CHRM5 agonist | CHRM4 PAM
CN(C(=O)CCN1C(=O)/C(=C/c2ccccc2)SC1=S)C1CCS(=O)(=O)C1 (centres undefined) | 0 | 0 | 0 | 30 | 0 | 0
COc1ccc(NC(=O)/C(C#N)=C/C=C/c2ccco2)cc1 | 0 | 0 | 0 | 24 | 0 | 0
CCN(CC)CCOC(=O)C1(c2ccc(OC)c(OC)c2)CCCC1 | 28.3 | 0 | 0 | 0 | 0 | 0
COc1cccc(Cn2cc(C)cc(NC(=O)NCc3ccccc3)c2=O)c1 | 0 | 0 | 0 | 0 | 0 | 0
CC(=O)N1CCOc2ccc(S(=O)(=O)N(C)c3ccc(C)cc3)cc21 | 0 | 29 | 0 | 0 | 0 | 0
CCOC(=O)c1ccc(S(=O)(=O)N2CCN(C(=O)C3CSC4(C)CCC(=O)N34)CC2)cc1 (centres undefined) | 0 | 0 | 0 | 0 | 0 | 0
CCn1nc(C(=O)O)c(=O)c2cc3c(cc21)OCO3 | 0 | 34 | 0 | 0 | 0 | 0
CC1(C(=O)NCc2ccc3c(c2)OCO3)CCN1C(=O)C1(c2ccc(Cl)cc2)CC1 (centres undefined) | 0 | 0 | 0 | 0 | 0 | 0
COC(=O)c1[nH]c2ccc(F)cc2c1NS(=O)(=O)c1ccc(OC)cc1 | 0 | 29 | 0 | 0 | 0 | 0
CC(C)C[C@H]1CNC(=S)N1CC1CCN(CC2CCC(C(C)(C)C)CC2)CC1 (some centres undefined) | 35 | 50 | 0 | 0 | 0 | 0
COc1ccc(C2=NOC(C(=O)NCc3ccc(F)cc3)C2)cc1 (centres undefined) | 0 | 0 | 0 | 0 | 0 | 0
CC(=O)C[C@H]1c2cc(C(F)(F)F)ccc2S(=O)(=O)N1c1ccc(N(C)C)cc1 | 0 | 0 | 0 | 0 | 0 | 0
Cc1ccc(S(=O)(=O)N(C)C)cc1NC(=O)C(C)OC(=O)c1cc[n+]([O-])cc1 (centres undefined) | 0 | 0 | 0 | 0 | 0 | 0
O=C(Cn1nnc(-c2ccccc2NC(=O)c2cccs2)n1)Nc1ccccc1 | 0 | 0 | 0 | 20.9 | 0 | 0
O=C1CCCN1CCCNc1nc(NCc2cccs2)nc2ccsc12 | 0 | 52.6 | 96.1 | 0 | 40.7 | 0
Cc1ccc(C)c(NC(=O)C(c2ccccc2)N2CCN(CC(=O)N3CCOCC3)CC2)c1 (centres undefined) | 0 | 0 | 0 | 0 | 0 | 0
CCN(CC)CCOC(c1ccccc1)c1ccc(C)cc1 (centres undefined) | 75 | 43 | 0 | 0 | 0 | 0
CC(C)(C)OC(=O)C[C@H]1C/C=C\C[C@H](CC(=O)NCCO)C(=O)N[C@@H](c2ccccc2)COC1=O | 0 | 0 | 0 | 0 | 0 | 0
CCn1c(=O)c(=O)[nH]c2cc(C(=O)Nc3ccc(S(=O)(=O)N4CCCC4)cc3)ccc21 | 0 | 0 | 0 | 0 | 0 | 30.6
NC(=Nc1ccccc1)Nc1ccccc1 | 0 | 60 | 124 | 0 | 41 | 0
O=C(COC(=O)Cc1ccccc1F)NCCNC(=O)COC(=O)Cc1ccccc1F | 0 | 0 | 0 | 0 | 0 | 0
O=C(CN1C(=O)c2ccccc2S1(=O)=O)NCc1ccccc1 | 0 | 0 | 0 | 0 | 0 | 0
CC(C)C(=O)Nc1ccc2c(c1)nc(CCN1CCCCC1)n2C | 0 | 0 | 0 | 0 | 0 | 0
CCCCNC(=O)CN1C(=O)CSc2ccc(S(=O)(=O)N3CCOCC3)cc21 | 0 | 0 | 0 | 0 | 0 | 0
Cc1cc(C)c2c(=O)n(CC(=O)Nc3cccc(Cl)c3C)sc2n1 | 0 | 69.6 | 66.6 | 0 | 27.5 | 0
SMILES | CHRM5 antagonist | CHRM4 antagonist | M4 ag | M5 PAM | CHRM5 agonist | CHRM4 PAM
C/C=C(/C)C(=O)OC1CC(C)(C)C[C@H]2C3=CC[C@@H]4[C@@]5(C)CCC(O[C@@H]6O[C@@H](C(=O)O)[C@@H](O)C(O[C@@H]7OC[C@H](O)[C@@H](O)[C@@H]7O[C@@H]7OC(CO)C(O)[C@@H](O)[C@@H]7O)C6O[C@@H]6OC(CO)C(O)C(O)C6O)[C@@](C)(CO)[C@@H]5CC[C@]4(C)[C@]3(C)CC(O)[C@@]12CO (some centres undefined) | 0 | 0 | 75 | 0 | 0 | 0
CC(C)NC(=O)c1ccc(NC(=O)CC2SC(N3CCCC3)=NC2=O)cc1 (centres undefined) | 0 | 0 | 0 | 0 | 0 | 0
CCN(CC)C(=O)[C@H]1C[C@H](CC(=O)NCCC2=CCCCC2)C(=O)N2CCc3c([nH]c4ccc(Cl)cc34)[C@]12C | 0 | 0 | 0 | 0 | 0 | 0
CCc1nc2ccc(C(=O)NCCN3CCCC3)cn2c1N(C)Cc1ccc(OC)cc1 | 0 | 56 | 0 | 0 | 0 | 0
CCOC(=O)C1(CCOc2ccccc2)CCN(Cc2ccc(O)cc2)CC1 | 28.2 | 0 | 0 | 0 | 0 | 0
Cc1cc(/C=C2\SC(=S)N(C)C2=O)c(C)n1-c1ccccc1O | 0 | 26.9 | 0 | 0 | 0 | 0
Fc1ccc(/C=C2\CCCC3=C2Nc2ncnn2C3c2ccc(F)cc2)cc1 (centres undefined) | 0 | 28 | 0 | 0 | 0 | 0
Cc1ccccc1CN1CCN(CC2CC3C=CC2C3)CC1 (centres undefined) | 0 | 44.4 | 0 | 0 | 0 | 0
N#Cc1ccccc1OCC(=O)OCCCOC(=O)COc1ccccc1C#N | 27 | 0 | 0 | 0 | 0 | 0
Cc1sc2nc(CSCC(=O)Nc3ccccc3C#N)[nH]c(=O)c2c1C | 0 | 0 | 0 | 0 | 0 | 38
O=C(CN1C(=O)c2ccccc2C1=O)Nc1cccc(S(=O)(=O)Nc2ccccc2Cl)c1 | 0 | 0 | 0 | 0 | 0 | 25
CO/N=C/c1ccc(N2CCN(C(=O)c3cccc(C(F)(F)F)c3)CC2)c([N+](=O)[O-])c1 | 0 | 28 | 0 | 0 | 0 | 0
CC1(C(=O)Nc2ccccc2)CCN1C(=O)Cc1ccc(-c2ccccc2)cc1 (centres undefined) | 0 | 0 | 0 | 0 | 0 | 0
Cn1c(C(=O)OCC(=O)NCc2ccc(F)cc2)cc2occc21 | 0 | 0 | 0 | 0 | 0 | 0
O=[N+]([O-])c1c(Nc2ccccc2O)ccc2nonc12 | 0 | 0 | 0 | 0 | 0 | 0
CC[C@H](C)[C@H]1CNC(=S)N1CC1CCN(CCCCc2ccccc2)CC1 | 0 | 37 | 0 | 0 | 0 | 0
O=C(NC1CCOc2ccccc21)c1ccccn1 (centres undefined) | 0 | 0 | 0 | 0 | 0 | 0
COc1ccc(C)c2sc(N(CCCN(C)C)C(=O)c3ccc4c(c3)OCCO4)nc12 | 0 | 54 | 0 | 0 | 0 | 67
Oc1ccc(/C=N/Nc2ccc(C(F)(F)F)cn2)cc1 | 0 | 0 | 0 | 0 | 0 | 0
CCOc1ccc(/C=N/NC(=O)CSc2n[nH]c(=O)[nH]c2=O)cc1OC | 0 | 0 | 0 | 0 | 0 | 0
Cc1ccc(C(=O)NNC(=S)NC(=O)c2ccc(Cl)cc2)cc1 | 0 | 33 | 131 | 0 | 98 | 0
Cc1cc(-n2cccn2)ccc1CN1CCN(C2CCCC2)C(CCO)C1 (centres undefined) | 53.8 | 98.7 | 0 | 0 | 0 | 0
Cc1c(C(=O)N/N=C/c2ccc(N3CCOCC3)cc2)nc2ccccn12 | 0 | 0 | 0 | 0 | 0 | 0
CN(C)CCC#CC(O)(c1ccccc1)c1ccccc1 | 38 | 32 | 0 | 0 | 0 | 0
CCOC(=O)c1ccccc1NC(=O)COC(=O)c1ccc(OCC(=O)N2CCOCC2)c(OCC)c1 | 0 | 0 | 0 | 0 | 0 | 0
Cc1ccccc1CNC(=O)c1ccccc1NS(C)(=O)=O | 0 | 0 | 0 | 19.0 | 0 | 0
FC(F)(F)c1cc(CO[C@@H]2CCCN[C@@H]2c2ccccc2)cc(C(F)(F)F)c1 | 0 | 0 | 0 | 0 | 0 | 0

Screening results: PubChem BioAssay, The Scripps Research Institute Molecular Screening Center
